Assay results as given in ChEMBL document CHEMBL1126180, “4-substituted 2-alkoxytetrahydrofurans as potent and long-lasting PAF antagonists” (J Med Chem, 1992).
Where “and” joins values, the source holds several entries; their conditions need not be identical. Identical values can stand only once. Calls of active or inactive are those of the source. No cut-off for these calls is given here.

Tests used:
Mus musculus [1] = species on record: Mus musculus; assay: Percent protection of PAF-induced mortality in mice after 17h; format: functional; design: concentration or dose not given beside the values
Outline: (§1)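 Duration study in male Swiss mice (22–26 g). Single 1 mg/kg iv dose of test compound at time 0. C18-PAF 100 µg/kg plus propranolol 1 mg/kg given iv via tail vein at the stated time after dosing, 10–40 mice per time point.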

Mus musculus [2] = species on record: Mus musculus; assay: Percent protection of PAF-induced mortality in mice after 2 hr; format: functional; design: concentration or dose not given beside the values; outline: as §1
Mus musculus [3] = species on record: Mus musculus; assay: Percent protection of PAF-induced mortality in mice after 7 hr; format: functional; design: concentration or dose not given beside the values; outline: as §1
Mus musculus [4] = species on record: Mus musculus; assay: Percent protection of PAF-induced mortality in mice after 5 hr; format: functional; design: concentration or dose not given beside the values; outline: as §1
Mus musculus [5] = species on record: Mus musculus; assay: Percent protection of PAF-induced mortality in mice after 3h; format: functional; design: concentration or dose not given beside the values; outline: as §1
Mus musculus [6] = species on record: Mus musculus; assay: Percent protection of PAF-induced mortality in mice after 0.5 hr; format: functional; design: concentration or dose not given beside the values; outline: as §1
[7] = Dose required (i.v.) to reduce the lowering of arterial blood pressure caused by PAF in rats.; settings: Rattus norvegicus
Mus musculus [8] = species on record: Mus musculus; assay: Percent protection of PAF-induced mortality in mice after 24 hr; format: functional; design: concentration or dose not given beside the values; outline: as §1
Mus musculus [9] = assay: Compound was evaluated for the inhibition of PAF-induced mortality in mice, after intravenous administration of the drug; format: functional; settings: read-out: ID50 (the source's name)
Mus musculus [10] = species on record: Mus musculus; assay: Percent protection of PAF-induced mortality in mice after 5h; NP means no protection; format: functional, organism-based
Outline: (§2)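 Male Swiss mice (22–26 g) given compound as a single 1 mg/kg iv dose at time 0. At the stated time, C18-PAF 100 µg/kg plus propranolol 1 mg/kg injected into a lateral tail vein. […] 10–40 mice per time point.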

Mus musculus [11] = species on record: Mus musculus; assay: Percent protection of PAF-induced mortality in mice after 7h; NP means no protection; format: functional, organism-based; outline: as §2

| Compound | Protection (Mus musculus [1]) [%] | Protection (Mus musculus [2]) [%] | Protection (Mus musculus [3]) [%] | Protection (Mus musculus [4]) [%] | Protection (Mus musculus [5]) [%] | Protection (Mus musculus [6]) [%] | ID50 [7] | Protection (Mus musculus [8]) [%] | ED50 (Mus musculus [9]) [mg/kg] | Protection (Mus musculus [10]) | Protection (Mus musculus [11]) |
| --- | --- | --- | --- | --- | --- | --- | --- | --- | --- | --- | --- |
| CCCCCCCCCCCCCCCCCCNC(=O)OCC(COC(=O)N(Cc1cccc[n+]1CC)C(C)=O)OC.[Cl-] (configuration not stated) [CV-6209] | 95 | 100 | 100 | 100 | 100 | 100 | 0.0078 mg/kg | 48 | 0.022 | – | – |
| CC[n+]1ccccc1CN(C(C)=O)C(=O)OCC1COC(OCCCCCCOCc2ccc(-c3ccccc3)cc2)C1 (configuration not stated) | – | – | – | – | – | – | 0.012 mg/kg | – | – | – | – |
| CCCCCCCCCCCCCCCCCCO[C@@H]1C[C@H](COC(=O)N(Cc2cccc[n+]2CC)C(C)=O)CO1.[I-] | 67 | – | 100 | – | – | – | 0.066 mg/kg | 38 | 0.03 | – | – |
| CCCCCCCCCCCCCCCCCCOC1C[C@H](COC(=O)N(Cc2cccc[n+]2CC)C(C)=O)CO1.[I-] (some centres not stated) | 93 | – | 100 | 100 | – | – | 0.031 mg/kg | 60 | 0.012 | – | – |
| CCCCCCCCCCCCCCCCOCC1CC(COC(=O)N(Cc2cccc[n+]2CC)C(C)=O)CO1.[Cl-] (configuration not stated) | 44 | 100 | 65 | 54 | 75 | – | 0.027 mg/kg | 17 | 0.031 | – | – |
| CCCCCCCCCCCCCCCCCCCCOC1CC(COC(=O)N(Cc2cccc[n+]2CC)C(C)=O)CO1 (configuration not stated) | – | – | – | – | – | – | 0.048 mg/kg | – | – | – | – |
| CCOC1CC(COC(=O)N(Cc2cccc[n+]2CC)C(C)=O)CO1 (configuration not stated) | – | – | – | – | – | – | 2.3 mg/kg | – | – | – | – |
| CCCCCCCCCCCCCCCCCC1CC(COC(=O)N(Cc2cccc[n+]2CC)C(C)=O)CO1.[I-] (configuration not stated) | – | 16 | – | – | 16 | 100 | 0.05 mg/kg | – | 0.36 | inactive | – |
| CCCCCCCCCCCCCCCCCCOC1CC(COC(=O)N(Cc2cccc[n+]2CC)C(C)=O)CO1.[Cl-] (configuration not stated) | 81 | 100 | 95 | 100 | 100 | 100 | 0.026 mg/kg and 0.025 mg/kg | 48 | 0.023 | – | – |
| CC[n+]1ccccc1CN(C(C)=O)C(=O)OCC1COC(OCCC(C)C)C1 (configuration not stated) | – | – | – | – | – | – | 0.21 mg/kg | – | – | – | – |
| CC[n+]1ccccc1CN(C(C)=O)C(=O)OCC1COC(OCCCCCCOCCCCCc2ccccc2)C1.[I-] (configuration not stated) | 38 | 100 | 80 | 89 | 100 | 100 | 0.021 mg/kg | 38 | 0.0083 | – | – |
| C=CCCCCCCOCCCCCCOC1CC(COC(=O)N(Cc2cccc[n+]2CC)C(C)=O)CO1.[I-] (configuration not stated) | 20 | 100 | 40 | 63 | 88 | – | 0.063 mg/kg | – | 0.024 | – | – |
| CCCCCCCCCCOCCCCCCOC1CC(COC(=O)N(Cc2cccc[n+]2CC)C(C)=O)CO1.[I-] (configuration not stated) | 40 | 100 | 88 | 100 | 100 | 100 | 0.004 mg/kg | 51 | 0.0064 | – | – |
| CC[n+]1ccccc1CN(C(C)=O)C(=O)OCC1COC(OCCCCCCOCCCc2ccccc2)C1.[I-] (configuration not stated) | – | 100 | – | – | 50 | – | 0.06 mg/kg | – | 0.073 | inactive | – |
| CC[n+]1ccccc1CN(C(C)=O)C(=O)OCC1COC(OCCC(c2ccccc2)c2ccccc2)C1 (configuration not stated) | – | – | – | – | – | – | 0.11 mg/kg | – | – | – | – |
| CCCCCCCCCCCCCCCCOC1CC(COC(=O)N(Cc2cccc[n+]2CC)C(C)=O)CO1.[I-] (configuration not stated) | 65 | 100 | 64 | 61 | 88 | 100 | 0.01 mg/kg | 44 | 0.024 | – | – |
| CC[n+]1ccccc1CN(C(C)=O)C(=O)OCC1COC(OCCCc2ccccc2)C1 (configuration not stated) | – | – | – | – | – | – | 0.12 mg/kg | – | – | – | – |
| CC[n+]1ccccc1CN(C(C)=O)C(=O)OCC1COC(OCCCCCCCCCCCCCCCCOC)C1.[I-] (configuration not stated) | – | 100 | – | 59 | 66 | 100 | 0.04 mg/kg | – | 0.0076 | – | inactive |
| CCCCCCCCCCCCCCCCCCOCC1CC(COC(=O)N(Cc2cccc[n+]2CC)C(C)=O)CO1.[Cl-] (configuration not stated) | 44 | – | 100 | 100 | 100 | – | 0.011 mg/kg | 33 | 0.026 | – | – |
